Read-outs that look alike come from different tables or passages of the source.
How the values were obtained:
SARS-CoV-2 [1] = test: SARS-CoV-2 replication in hACE2-HeLa cells; assay type: cell-based; conditions: 10 μmol/L
[2] = tested on: panel of over 300 wild-type human kinases; test: KINOMEscan kinase selectivity profile; assay type: binding; conditions: 1 μmol/L
[3] = Pharmacokinetic studies in mice; assay type: in vivo, male ICR mice
Procedure, shortened: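 Test compound was formulated in 10% (v/v) dimethylacetamide and 10% (w/v) Solutol HS 15 in normal saline. It was given to male ICR mice by tail-vein iv (1 mpk) or ip (10 mpk). Plasma from centrifuged whole blood was diluted in acetonitrile with internal standard. Brain was taken into PBS/acetonitrile (1:8) with internal standard and homogenised (30 Hz, 10 min). Samples were centrifuged (4 °C, 14,000 rpm, 10 min) and analysed by LC-MS/MS.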

[4] = tested on: expression levels of ACE2; assay type: cell-based; conditions: mouse airway organoids
cytokine secretion = assay type: cell-based, mouse; conditions: single agent
SARS-CoV-2 [5] = assay type: in vivo, K18-hACE2 transgenic mice; conditions: ip, BID; for Weight loss in infected mice: five days; for SARS-CoV-2 viral loads in the lungs: Day 6, RT-PCR and IHC
SARS-CoV-2 [6] = assay type: cell-based; conditions: 4 μmol/L
[7] = tested on: phosphorylation levels of RIPK1 Ser166; assay type: cell-based; conditions: mouse airway organoids
USP8 = biological target: T1, USP8 (Homo sapiens, UniProt P40818); test: DUB enzymatic assay; assay type: biochemical; conditions: 10 μmol/L
T1 sequence (P40818 1-1118): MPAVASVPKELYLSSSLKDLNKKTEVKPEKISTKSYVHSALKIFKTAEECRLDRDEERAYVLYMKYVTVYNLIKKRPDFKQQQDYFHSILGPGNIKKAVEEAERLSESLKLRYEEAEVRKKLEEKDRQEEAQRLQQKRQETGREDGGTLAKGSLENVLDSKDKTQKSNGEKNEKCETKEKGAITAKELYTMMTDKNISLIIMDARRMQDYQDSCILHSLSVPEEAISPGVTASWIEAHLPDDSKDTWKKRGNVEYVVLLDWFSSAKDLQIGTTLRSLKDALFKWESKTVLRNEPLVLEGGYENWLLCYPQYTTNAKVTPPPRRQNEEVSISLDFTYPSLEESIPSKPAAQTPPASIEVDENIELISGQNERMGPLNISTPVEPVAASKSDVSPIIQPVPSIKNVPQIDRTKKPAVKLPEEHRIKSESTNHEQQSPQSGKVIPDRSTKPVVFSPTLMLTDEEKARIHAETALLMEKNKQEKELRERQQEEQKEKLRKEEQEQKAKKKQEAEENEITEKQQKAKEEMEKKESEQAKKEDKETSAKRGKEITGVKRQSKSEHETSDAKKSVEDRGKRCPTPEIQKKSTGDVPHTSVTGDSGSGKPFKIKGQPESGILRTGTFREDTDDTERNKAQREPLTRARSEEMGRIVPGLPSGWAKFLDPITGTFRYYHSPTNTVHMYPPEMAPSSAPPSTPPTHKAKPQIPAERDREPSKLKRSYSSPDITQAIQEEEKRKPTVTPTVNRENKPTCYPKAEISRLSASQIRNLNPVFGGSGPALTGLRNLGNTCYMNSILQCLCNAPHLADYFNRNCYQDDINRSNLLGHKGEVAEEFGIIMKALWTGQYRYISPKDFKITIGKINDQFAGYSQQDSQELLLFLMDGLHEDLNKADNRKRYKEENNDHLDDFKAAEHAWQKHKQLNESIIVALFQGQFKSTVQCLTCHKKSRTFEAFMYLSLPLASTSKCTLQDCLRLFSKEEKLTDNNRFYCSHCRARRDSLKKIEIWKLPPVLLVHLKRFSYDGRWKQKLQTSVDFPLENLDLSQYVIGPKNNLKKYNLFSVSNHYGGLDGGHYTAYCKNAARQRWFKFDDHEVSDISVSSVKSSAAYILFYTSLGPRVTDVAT

OTUB1 = OTUB1 (Homo sapiens, UniProt Q96FW1); test: DUB enzymatic assay; assay type: biochemical; conditions: 10 μmol/L
OTUB1, sequence (Q96FW1 whole entry, species assumed): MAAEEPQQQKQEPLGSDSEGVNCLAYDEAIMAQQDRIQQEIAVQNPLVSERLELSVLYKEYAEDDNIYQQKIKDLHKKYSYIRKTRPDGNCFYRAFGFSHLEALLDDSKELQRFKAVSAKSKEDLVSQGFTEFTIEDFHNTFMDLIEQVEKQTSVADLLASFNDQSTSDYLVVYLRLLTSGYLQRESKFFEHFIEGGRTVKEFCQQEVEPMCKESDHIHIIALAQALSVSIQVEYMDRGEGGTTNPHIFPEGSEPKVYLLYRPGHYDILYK

229E = assay type: cell-based, HCoV-229E
UCHL1 = biological target: T2, UCHL1 (Homo sapiens, UniProt P09936); test: DUB enzymatic assay; assay type: biochemical; conditions: 10 μmol/L
T2 sequence (P09936 1-223): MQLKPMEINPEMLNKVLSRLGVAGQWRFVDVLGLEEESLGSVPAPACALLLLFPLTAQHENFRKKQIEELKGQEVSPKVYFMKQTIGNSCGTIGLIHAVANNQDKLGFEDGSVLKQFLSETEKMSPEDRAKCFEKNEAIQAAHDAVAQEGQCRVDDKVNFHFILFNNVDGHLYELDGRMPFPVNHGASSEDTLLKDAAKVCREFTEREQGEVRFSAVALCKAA

OC43 = assay type: cell-based, HCoV-OC43; conditions: Huh7 hepatocytes, 0.1 MOI
[8] = Stability in mouse liver microsomes; assay type: in vitro ADME; conditions: compared to 2
USP7 = USP7 (Homo sapiens, UniProt Q93009); test: DUB enzymatic assay; assay type: biochemical; conditions: 10 μmol/L
USP7, sequence (Q93009 whole entry, species assumed): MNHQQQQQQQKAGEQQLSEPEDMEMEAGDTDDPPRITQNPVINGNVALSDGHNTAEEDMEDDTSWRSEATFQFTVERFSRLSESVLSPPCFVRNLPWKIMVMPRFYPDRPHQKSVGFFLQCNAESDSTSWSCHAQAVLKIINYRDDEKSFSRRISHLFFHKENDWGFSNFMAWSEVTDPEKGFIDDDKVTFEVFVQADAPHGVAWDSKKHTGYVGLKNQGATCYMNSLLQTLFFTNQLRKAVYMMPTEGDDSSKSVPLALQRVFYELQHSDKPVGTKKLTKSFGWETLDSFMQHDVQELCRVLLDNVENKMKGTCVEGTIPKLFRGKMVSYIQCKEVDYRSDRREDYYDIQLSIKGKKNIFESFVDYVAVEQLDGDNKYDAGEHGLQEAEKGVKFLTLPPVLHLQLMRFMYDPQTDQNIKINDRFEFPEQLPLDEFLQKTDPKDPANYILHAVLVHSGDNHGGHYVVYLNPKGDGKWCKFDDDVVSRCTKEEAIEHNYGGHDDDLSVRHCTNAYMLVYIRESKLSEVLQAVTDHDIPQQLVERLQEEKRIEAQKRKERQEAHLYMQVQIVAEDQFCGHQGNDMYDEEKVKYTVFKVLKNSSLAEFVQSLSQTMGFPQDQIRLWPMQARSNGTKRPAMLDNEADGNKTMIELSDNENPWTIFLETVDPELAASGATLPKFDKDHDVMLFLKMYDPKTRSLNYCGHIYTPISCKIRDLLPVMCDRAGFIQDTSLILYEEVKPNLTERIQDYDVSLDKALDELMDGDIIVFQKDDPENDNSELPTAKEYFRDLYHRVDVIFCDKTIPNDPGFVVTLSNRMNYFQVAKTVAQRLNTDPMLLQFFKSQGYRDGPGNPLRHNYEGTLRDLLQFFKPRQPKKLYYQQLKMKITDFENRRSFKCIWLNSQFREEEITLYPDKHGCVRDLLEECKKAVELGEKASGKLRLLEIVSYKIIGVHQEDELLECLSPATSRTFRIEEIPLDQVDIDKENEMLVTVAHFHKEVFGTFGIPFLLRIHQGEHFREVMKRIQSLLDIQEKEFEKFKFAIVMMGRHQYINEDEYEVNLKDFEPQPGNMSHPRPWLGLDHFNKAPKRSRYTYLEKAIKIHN

Nsp3179-1329 proteins = Nsp3179-1329 proteins (Severe acute respiratory syndrome coronavirus 2, UniProt P0DTD1); parameters: species or system SARS-CoV-2; conditions: incubation with compound, SEC
SARS-CoV-2 Nsp3^179−1329 = SARS-CoV-2 Nsp3^179−1329 (Severe acute respiratory syndrome coronavirus 2, UniProt P0DTD1); test: Nsp3 DUB activity, Rho-110 cleavage assay; assay type: biochemical
USP14 = USP14 (Homo sapiens, UniProt P54578); test: DUB enzymatic assay; assay type: biochemical; conditions: 10 μmol/L
USP14, sequence (P54578 whole entry, species assumed): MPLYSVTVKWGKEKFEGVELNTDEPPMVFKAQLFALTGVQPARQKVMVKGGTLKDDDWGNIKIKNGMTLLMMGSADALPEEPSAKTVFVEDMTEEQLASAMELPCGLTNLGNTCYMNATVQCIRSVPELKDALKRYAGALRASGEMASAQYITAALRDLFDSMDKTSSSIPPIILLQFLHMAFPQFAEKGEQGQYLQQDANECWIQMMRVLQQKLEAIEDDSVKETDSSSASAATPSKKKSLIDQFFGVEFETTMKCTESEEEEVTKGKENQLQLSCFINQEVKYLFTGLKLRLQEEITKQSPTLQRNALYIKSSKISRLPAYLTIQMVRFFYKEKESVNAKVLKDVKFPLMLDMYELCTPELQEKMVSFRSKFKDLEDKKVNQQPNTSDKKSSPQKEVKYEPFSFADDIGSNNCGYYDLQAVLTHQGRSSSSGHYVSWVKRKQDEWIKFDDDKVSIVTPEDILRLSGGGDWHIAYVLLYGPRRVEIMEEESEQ

OTULIN = OTULIN (Homo sapiens, UniProt Q96BN8); test: DUB enzymatic assay; assay type: biochemical; conditions: 10 μmol/L
OTULIN, sequence (Q96BN8 whole entry, species assumed): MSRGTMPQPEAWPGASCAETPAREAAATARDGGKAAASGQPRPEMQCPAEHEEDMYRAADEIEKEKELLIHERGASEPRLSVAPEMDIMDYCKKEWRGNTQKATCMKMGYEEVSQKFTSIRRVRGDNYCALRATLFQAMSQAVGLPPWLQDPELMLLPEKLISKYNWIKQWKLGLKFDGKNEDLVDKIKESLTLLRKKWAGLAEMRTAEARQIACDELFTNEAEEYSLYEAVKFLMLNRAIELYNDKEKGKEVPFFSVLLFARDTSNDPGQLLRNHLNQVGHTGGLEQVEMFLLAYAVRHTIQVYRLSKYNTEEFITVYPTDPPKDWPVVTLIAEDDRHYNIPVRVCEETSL

CN1C(=O)[C@@H](NC(=O)c2nnc(Cc3ccccc3)[nH]2)COc2cccnc21 [DNL758, reference compound]
Effects against SARS-CoV-2 in ACE2-HeLa cells (SARS-CoV-2 [1]): neither QY1892 nor DNL758 exhibited detectable effects

[2H]c1c([2H])c([C@]2([2H])CCCN2C(=O)C(C)(C)Oc2ccc3cn[nH]c3c2)c([2H])c([2H])c1C([2H])([2H])[2H] [QY1892, (S)-2-((1H-Indazol-6-yl)oxy)-2-methyl-1-(2-(4-(methyl-d3)phenyl-2,3,5,6-d4)pyrrolidin-1-yl-2-d)propan-1-one]
Kinase selectivity across the kinome [2]: no significant off-target activity observed across the kinome | Brain distribution post-administration [3]: significant brain distribution | Expression levels of ACE2 [4]: significantly reduced | Cytokine secretion from the organoids upon viral infection (cytokine secretion): significantly more effective than SHY1643 | Weight loss in infected mice (SARS-CoV-2 [5]; 5 mpk): significantly slowed the weight loss | SARS-CoV-2 viral loads in the lungs (SARS-CoV-2 [5]; 5 mpk): effectively reduced viral loads in the lungs | Viral replication in mouse airway organoids (SARS-CoV-2 [6]): effectively suppressed the viral replication | Effects against SARS-CoV-2 in ACE2-HeLa cells (SARS-CoV-2 [1]): neither QY1892 nor DNL758 exhibited detectable effects | Phosphorylation levels of RIPK1 Ser166 following viral infection [7]: significantly reduced

C[C@H](c1cccc2ccccc12)N1CCC(C(=O)NCc2cccc(-c3cn(Cc4nnc5c(F)cccn45)nn3)c2)CC1 [SHY1643, (R)-N-(3-(1-((8-Fluoro-[1,2,4]triazolo[4,3-a]pyridin-3-yl)methyl)-1H-1,2,3-triazol-4-yl)benzyl)-1-(1-(naphthalen-1-yl)ethyl)piperidine-4-carboxamide]
Inhibitory effect on USP8 (USP8): no significant inhibitory effects | Inhibitory effect on OTUB1 (OTUB1): no significant inhibitory effects | Antiviral activity against 229E (229E): robust antiviral activity | Inhibitory effect on UCHL1 (UCHL1): no significant inhibitory effects | Antiviral activity against OC43 (OC43): robust antiviral activity | Metabolic stability in mouse microsomes [8]: markedly improved metabolic stability compared to 2 | Expression levels of ACE2 [4]: did not affect | Weight loss in infected mice (SARS-CoV-2 [5]; 10 mpk): significantly slowed the weight loss | SARS-CoV-2 viral loads in the lungs (SARS-CoV-2 [5]; 10 mpk): effectively reduced viral loads in the lungs | Inhibitory effect on USP7 (USP7): no significant inhibitory effects | Dimerization of Nsp3 protein (Nsp3179-1329 proteins): could induce dimerization of Nsp3 protein | IC50 (SARS-CoV-2 Nsp3^179−1329): 28 nM | Phosphorylation levels of RIPK1 Ser166 following viral infection [7]: did not affect | Inhibitory effect on USP14 (USP14): no significant inhibitory effects | Inhibitory effect on OTULIN (OTULIN): no significant inhibitory effects

Reference: paper PMC12827892 (Acta Pharmaceutica Sinica. B, 2025)
